A short description of series [1]: Inhibition of EGFP-fused MERS-CoV spike protein mediated cell-cell fusion between viral protein expressing human 293T cells and human HuH7 target cells after 4 hrs by inverted fluorescence microscopic analysis. Set-up: species or system Middle East respiratory syndrome-related coronavirus. In short, it runs like this: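 Huh-7 target cells expressing DPP4 were seeded at 5 × 10^4/well and kept at 37 °C for 5 h. Inhibitors were added, then 293T effector cells co-expressing S protein and EGFP (1 × 10^4/well); 293T/EGFP-only cells served as negative control. After 4 h coculture at 37 °C, fused and unfused cells were counted by fluorescence microscopy.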

Series [2] in a line: Inhibition of MERS-CoV spike protein mediated cell-cell fusion between viral protein expressing human 293T cells and human HuH7 target cells assessed as decrease in pseudovirus infection preincubated with virus for 1 hr followed by HuH7 cells addition measured after 48 hrs by luciferase reporter gene assay. Further details: species or system Middle East respiratory syndrome-related coronavirus. The method in brief:
(§1)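 Graded peptide concentrations were preincubated with luciferase-reporter pseudovirus bearing MERS-CoV S for 1 h at room temperature. The mixture was added to Huh-7 or Calu-3 cells, with medium refreshed at 12 h. After a further 48 h at 37 °C, luciferase was read. Values are from three independent experiments, mean ± SD.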
(Reporter assays use an easily measured gene product as a stand-in for the process of interest.)

The nature of series [3]: Cytotoxicity against human HuH7 cells after 48 hrs by CCK-8 assay. Format: cell-based, Huh-7. In short, it runs like this:
(§2)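 Cells (1 × 10^5 per well) were preincubated at 37 °C for 12 h, then given graded peptide concentrations. After 48 h at 37 °C, CCK-8 was added and absorbance at 450 nm was read 2 h later.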
In general terms: Tetrazolium dyes change colour on reduction, which living cells bring about.

The nature of series [4]: Inhibition of MERS-CoV spike protein mediated cell-cell fusion between viral protein expressing human 293T cells and human Calu3 target cells assessed as decrease in pseudovirus infection preincubated with virus for 1 hr followed by HuH7 cells addition measured after 48 hrs by luciferase reporter gene assay. Further details: species or system Middle East respiratory syndrome-related coronavirus. In short, it runs like this: as §1

For the next series, the system named is Calu-3. The experiment in a line: Cytotoxicity against human Calu3 cells at 100 uM after 48 hrs by CCK-8 assay. As to conditions: calu-3, 48 h. The series is classed as cell-based. In short, it runs like this:
as §2

Series [5] can be described thus: Binding affinity to NHR peptide HR1P in pH 7.2 phosphate buffer assessed as formation of alpha-helical complex at 50 uM after 30 mins by CD spectroscopic method. In short, it runs like this:
(§3)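 Peptides were at 50 µM final in 50 mM PBS, pH 7.2. Equimolar HR1P/peptide mixtures were incubated at 25 °C for 30 min before CD scanning. α-Helicity was taken from [θ]222, where -33,000 deg cm2/dmol = 100% helix.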

The nature of series [6]: Binding affinity to NHR peptide HR1P in pH 7.2 phosphate buffer assessed as formation of alpha-helical complex at 200 uM after 30 mins by N-PAGE analysis. The method in brief:
(§4)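 Stapled peptide and HR1P, each 200 µM (in 50 mM PBS or ddH2O), were incubated together at 25 °C for 30 min. Samples in Tris-glycine native sample buffer were run on an 18% Tris-glycine gel (pH 8.3 buffer) at 120 V for 3 h at room temperature and stained with Coomassie blue R250.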

Series [7] in a line: Binding affinity to NHR peptide HR1P in pH 7.2 phosphate buffer assessed as thermal unfolding transition at 50 uM after 30 mins by CD spectroscopic method. In short, it runs like this:
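Equimolar HR1P/peptide mixtures, 50 µM final in 50 mM PBS pH 7.2, were preincubated at 25 °C for 30 min. Thermal denaturation was followed by CD at 222 nm over a 10–90 °C gradient at 2 °C/min.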

Series [8] can be described thus: Binding affinity to NHR peptide HR1P in pH 7.2 phosphate buffer at 200 uM after 30 mins by N-PAGE analysis. In short, it runs like this: as §4
Series [9] is described as follows: Binding affinity to NHR peptide HR1P in pH 7.2 phosphate buffer at 250 uM after 30 mins by sedimentation velocity analysis. In short, it runs like this: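 HR1P/peptide mixtures at 250 µM in 50 mM PBS were incubated at 25 °C for 30 min. After an initial scan at 3000 rpm for 10 min, sedimentation velocity was run at 60,000 rpm, 280 nm, 20 °C, for 7 h. Weight-averaged molecular weights were obtained by fitting.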

Series [10] can be described thus: Binding affinity to NHR peptide HR1P in pH 7.2 phosphate buffer at 50 uM after 30 mins by CD spectroscopic method. In short, it runs like this: as §3
The mark [11] stands for this setting: Middle East respiratory syndrome-related coronavirus.

The source made the active and inactive calls. The calls are words filed in the database; no cut-off is given here. Where a SMILES comes first, the peptide text is derived from it. Bridges are numbered along the chain shown (N, C = ends). [ ]: non-standard residue; d: D form. S5 = C=CCCC[C@](C)(N)C(=O)O; Nle = CCCC[C@H](N)C(=O)O

On to `CCCC[C@H](NC(=O)[C@H](CCC(=O)O)NC(=O)[C@H](Cc1ccc(O)cc1)NC(=O)[C@@H](NC(=O)[C@H](CC(C)C)NC(=O)[C@H](CC(=O)O)NC(=O)[C@H](CC(C)C)NC(C)=O)[C@@H](C)O)C(=O)N[C@@H](CC(C)C)C(=O)N[C@@H](CO)C(=O)N[C@@H](CC(C)C)C(=O)N[C@@H](CCC(N)=O)C(=O)N[C@@]1(C)CCC/C=C\CCC[C@@](C)(C(=O)N[C@@H](CC(C)C)C(=O)N[C@@H](CC(N)=O)C(=O)N[C@@H](CCC(=O)O)C(=O)N[C@@H](CO)C(=O)N[C@@H](Cc2ccc(O)cc2)C(N)=O)NC(=O)[C@H](CCCCN)NC(=O)[C@H](C(C)C)NC(=O)[C@H](C(C)C)NC1=O` (Ac-LDLTYE[Nle]LSLQ[S5]VVK[S5]LNESY-NH2; staple (Z) 12-16), for which the EC50 (usually the concentration that produces a half-maximal response) was found to be 630 nM in series [1], 2800 nM in series [2] and 2570 nM in [4]. Also, the CC50 (in general, the concentration that lowers cell viability or growth by half) at 48 h in series [3] is greater than 100 µM. In addition, the Activity result in the series with Calu-3 is “Non-Toxic”.

For the compound `CSCC[C@H](NC(=O)[C@H](CCC(=O)O)NC(=O)[C@H](Cc1ccc(O)cc1)NC(=O)[C@@H](NC(=O)[C@H](CC(C)C)NC(=O)[C@H](CC(=O)O)NC(=O)[C@H](CC(C)C)NC(C)=O)[C@@H](C)O)C(=O)N[C@@H](CC(C)C)C(=O)N[C@@H](CO)C(=O)N[C@@H](CC(C)C)C(=O)N[C@@]1(C)CCC/C=C/CCC[C@@](C)(C(=O)N[C@@H](C)C(=O)N[C@@H](CC(C)C)C(=O)N[C@@H](CC(N)=O)C(=O)N[C@@H](CCC(=O)O)C(=O)N[C@@H](CO)C(=O)N[C@@H](Cc2ccc(O)cc2)C(N)=O)NC(=O)[C@H](C(C)C)NC(=O)[C@H](C(C)C)NC(=O)[C@H](CCC(N)=O)NC1=O` (Ac-LDLTYEMLSL[S5]QVV[S5]ALNESY-NH2; staple (E) 11-15), in [1], the EC50 is greater than 50000 nM. In addition, the result in [5] and in series [6] was inactive.

On to `CSCC[C@H](NC(=O)[C@H](CCC(=O)O)NC(=O)[C@H](Cc1ccc(O)cc1)NC(=O)[C@@H](NC(=O)[C@H](CC(C)C)NC(=O)[C@H](CC(=O)O)NC(=O)[C@H](CC(C)C)NC(C)=O)[C@@H](C)O)C(=O)N[C@@H](CC(C)C)C(=O)N[C@@H](CO)C(=O)N[C@@H](CC(C)C)C(=O)N[C@@H](CCC(N)=O)C(=O)N[C@@]1(C)CCC/C=C\CCC[C@@](C)(C(=O)N[C@@H](CC(C)C)C(=O)N[C@@H](CC(N)=O)C(=O)N[C@@H](CCC(=O)O)C(=O)N[C@@H](CO)C(=O)N[C@@H](Cc2ccc(O)cc2)C(N)=O)NC(=O)[C@H](CCCCN)NC(=O)[C@H](C(C)C)NC(=O)[C@H](C(C)C)NC1=O` (Ac-LDLTYEMLSLQ[S5]VVK[S5]LNESY-NH2; staple (Z) 12-16), for which the EC50 in series [1] amounted to 260 nM; in series [2] (setting [11]) it was 3030 nM; in [4] (setting [11]), 2210 nM. Also, the CC50 at 48 h in series [3] is greater than 100 µM. In addition, the Activity result in the series with Calu-3 was “Non-Toxic”; in [5], 35.5%. In addition, in [7], the Tm – broadly, the temperature at the midpoint of the melting transition – worked out at 71.1 °C. For the same compound, the result in [8] and in series [9] was Active.

For the compound `CSCC[C@@H]1NC(=O)[C@H](CCC(=O)O)NC(=O)[C@H](Cc2ccc(O)cc2)NC(=O)[C@@](C)(NC(=O)[C@H](CC(C)C)NC(=O)[C@H](CC(=O)O)NC(=O)[C@H](CC(C)C)NC(C)=O)CCC/C=C\CCC[C@@](C)(C(=O)N[C@@H](CO)C(=O)N[C@@H](CC(C)C)C(=O)N[C@@H](CCC(N)=O)C(=O)N[C@@H](CCC(N)=O)C(=O)N[C@H](C(=O)N[C@H](C(=O)N[C@@H](CCCCN)C(=O)N[C@@H](C)C(=O)N[C@@H](CC(C)C)C(=O)N[C@@H](CC(N)=O)C(=O)N[C@@H](CCC(=O)O)C(=O)N[C@@H](CO)C(=O)N[C@@H](Cc2ccc(O)cc2)C(N)=O)C(C)C)C(C)C)NC1=O`, the EC50 in series [1] is greater than 50000 nM. Also, in series [10], the outcome was inactive.

Take `CSCC[C@H](NC(=O)[C@H](CCC(=O)O)NC(=O)[C@H](Cc1ccc(O)cc1)NC(=O)[C@@H](NC(=O)[C@H](CC(C)C)NC(=O)[C@H](CC(=O)O)NC(=O)[C@H](CC(C)C)NC(C)=O)[C@@H](C)O)C(=O)N[C@@H](CC(C)C)C(=O)N[C@@H](CO)C(=O)N[C@@H](CC(C)C)C(=O)N[C@@H](CCC(N)=O)C(=O)N[C@@H](CCC(N)=O)C(=O)N[C@H](C(=O)N[C@H](C(=O)N[C@@H](CCCCN)C(=O)N[C@@]1(C)CCC/C=C\CCC[C@@](C)(C(=O)N[C@@H](Cc2ccc(O)cc2)C(N)=O)NC(=O)[C@H](CCC(=O)O)NC(=O)[C@H](CC(N)=O)NC(=O)[C@H](CC(C)C)NC1=O)C(C)C)C(C)C`: the EC50 in series [1] was found to be 330 nM; in series [2] (setting [11]) it was 970 nM; in series [4] (setting [11]), 1580 nM. In [3], this compound returned a half-maximal cytotoxic concentration (CC50) at 48 h greater than 100 µM. Further, the Activity result with Calu-3 is “Non-Toxic”; in [5] it was 45.6%. The Tm in series [7] is 76.4 °C. Besides, the outcome in series [8] and in [9] was Active.

Source of the values: ChEMBL document CHEMBL4118106 (J Med Chem, 2018).
